Assay results taken from ChEMBL document CHEMBL1156262, “Substituted benzothiophene or benzofuran derivatives as a novel class of bone morphogenetic protein-2 up-regulators: synthesis, structure-activity relationships, and preventive bone loss efficacies in senescence accelerated mice (SAMP6) and ovariectomized rats” (J Med Chem, 2010).
Activity calls are given as the source filed them. The rule behind the calls is not given here.

How the values were obtained:
[1] = Induction of BMP2 expression in mouse calcarial MC3T3-E1 cells stably transfected with mouse BMP2 promotor-luciferase assessed as upregulation rate at 4 uM; assay type: functional, cell-based
Procedure, shortened: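 Reporter assay in murine calvarial MC3T3-E1 cells stably carrying the mouse BMP-2 promoter fused to firefly luciferase (pGL4BMP-2). Cells grown in DMEM with 10% heat-inactivated FBS at 37 °C and 5% CO2. Test compounds at 4.0 μM; lovastatin at 0.4 μM as positive control; 0.1% DMSO as negative control. Up-regulation rate = (RLU of test − RLU of negative control)/RLU of negative control × 100.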

[2] = Toxicity in po dosed Kunming mouse assessed as mortality treated for 3 days measured after 17 days; assay type: organism-based; conditions: in vivo
Procedure, shortened: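 Male and female Kunming mice (18-21 g), six per group (three males, three females), were dosed orally at 500 or 700 (mg/kg)/day for 3 days. They were closely watched for deaths over the 3 dosing days and the following 14 days (17 days in total).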

[3] = system: Mus musculus; assay: Induction of bone mineral density in SAMP6 mouse assessed as left hind leg BMD at 30 mg/kg/day, po measured after 3 months; assay type: functional
Procedure, shortened: (§1)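 SAMP6 mice, 5 months old, n = 5 per group, given compound in 0.5% methylcellulose by gavage daily. Dual-energy X-ray absorptiometry under pentobarbital anaesthesia (50 mg/kg ip), animals prone, at 0, 4, 8 and 12 weeks of treatment. Regions of interest were whole body, spine and left hind leg.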

[4] = system: Mus musculus; assay: Induction of bone mineral density in SAMP6 mouse assessed as whole body BMD at 30 mg/kg/day, po measured after 2 months
[5] = system: Mus musculus; assay: Toxicity in SAMP6 mouse assessed as pathological changes in liver at 30 mg/kg/day, po after 3 months by histomorphology; assay type: organism-based; set-up: route oral; conditions: in vivo
Procedure, shortened: (§2)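 SAMP6 mice, n = 5 per group, dosed orally at 30 mg/kg/day in 0.5% methylcellulose for 3 months. Heart, liver, spleen, lung and kidney harvested, weighed and examined histologically. Organ/body weight indexes, body weight, and 24 h water and food intake (g/g body weight) compared with vehicle controls.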

[6] = system: Mus musculus; assay: Toxicity in SAMP6 mouse assessed as pathological changes in lung at 30 mg/kg/day, po after 3 months by histomorphology; assay type: organism-based; set-up: route oral; conditions: in vivo; procedure, shortened: as §2
[7] = system: Mus musculus; assay: Induction of bone formation in SAMP6 mouse right femora assessed as trabecular bone volume percentage at 30 mg/kg/day, po measured after 3 months by bone histomorphometry; assay type: functional, Trabecula
Procedure, shortened: (§3)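 SAMP6 mice, 5 months old, n = 5 per group (3 male, 2 female), randomized by initial BMD. Given compound in 0.5% methylcellulose by gavage daily for 3 months. Proximal third of the right femur fixed in 4% paraformaldehyde, cut as undecalcified sections, and scored by image analysis for histomorphometry.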

[8] = system: Mus musculus; assay: Induction of bone formation in SAMP6 mouse right femora assessed as trabecular resorption surface percentage at 30 mg/kg/day, po measured after 3 months by bone histomorphometry; assay type: functional, Trabecula; procedure, shortened: as §3
[9] = system: Mus musculus; assay: Induction of BMP2 expression in SAMP6 mouse bone marrow stroma at 30 mg/kg/day, po after 3 months by immunohistochemical analysis; assay type: functional, organism-based
Procedure, shortened: (§4)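 SAMP6 mice, 5 months old, male and female, n = 5 per group (3 male, 2 female). Dosed by gavage with compound suspended in 0.5% methylcellulose daily for 3 months; the vehicle group received methylcellulose only. Proximal third of the left femur fixed in 4% neutral paraformaldehyde for 24 h, decalcified in 10% EDTA at 4 °C for 4 weeks, then frozen-sectioned at 5 μm. Stained with rabbit polyclonal anti-BMP-2 and an alkaline phosphatase secondary. BMP-2-positive area was taken as a percentage of bone tissue area, averaged over five fields below the epiphyseal plate.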

[10] = system: Mus musculus; assay: Toxicity in SAMP6 mouse assessed as change in 24 hrs water consumption at 30 mg/kg/day, po after 3 months; assay type: organism-based; set-up: route oral; conditions: in vivo; procedure, shortened: as §2
[11] = system: Mus musculus; assay: Toxicity in SAMP6 mouse assessed as pathological changes in heart at 30 mg/kg/day, po after 3 months by histomorphology; assay type: organism-based; set-up: route oral; conditions: in vivo; procedure, shortened: as §2
[12] = system: Mus musculus; assay: Induction of BMP2 expression in SAMP6 mouse osteoblast at 30 mg/kg/day, po after 3 months by immunohistochemical analysis; assay type: functional, organism-based; procedure, shortened: as §4
[13] = system: Mus musculus; assay: Induction of bone mineral density in SAMP6 mouse assessed as spine BMD at 30 mg/kg/day, po measured after 3 months; assay type: functional; procedure, shortened: as §1
[14] = system: Mus musculus; assay: Toxicity in SAMP6 mouse assessed as increase in body weight at 30 mg/kg/day, po after 3 months; assay type: organism-based; set-up: route oral; conditions: in vivo; procedure, shortened: as §2
[15] = system: Mus musculus; assay: Induction of BMP2 expression in SAMP6 mouse cartilage cells at 30 mg/kg/day, po after 3 months by immunohistochemical analysis; assay type: functional, organism-based; procedure, shortened: as §4
[16] = system: Mus musculus; assay: Toxicity in SAMP6 mouse assessed as pathological changes in spleen at 30 mg/kg/day, po after 3 months by histomorphology; assay type: organism-based; set-up: route oral; conditions: in vivo; procedure, shortened: as §2
[17] = system: Mus musculus; assay: Induction of bone mineral density in SAMP6 mouse assessed as whole body BMD at 30 mg/kg/day, po measured after 3 months; assay type: functional; procedure, shortened: as §1
[18] = system: Mus musculus; assay: Induction of bone formation in SAMP6 mouse right femora assessed as trabecular formation surface percentage at 30 mg/kg/day, po measured after 3 months by bone histomorphometry; assay type: functional, Trabecula; procedure, shortened: as §3
[19] = system: Mus musculus; assay: Induction of bone formation in SAMP6 mouse right femora assessed as average osteoid width at 30 mg/kg/day, po measured after 3 months by bone histomorphometry; assay type: functional; procedure, shortened: as §3
[20] = system: Mus musculus; assay: Toxicity in SAMP6 mouse assessed as change in 24 hrs food consumption at 30 mg/kg/day, po after 3 months; assay type: organism-based; set-up: route oral; conditions: in vivo; procedure, shortened: as §2
[21] = system: Mus musculus; assay: Toxicity in SAMP6 mouse assessed as pathological changes in kidney at 30 mg/kg/day, po after 3 months by histomorphology; assay type: organism-based; set-up: route oral; conditions: in vivo; procedure, shortened: as §2
[22] = system: Mus musculus; assay: Induction of bone mineral density in SAMP6 mouse assessed as whole body BMD at 10 mg/kg/day, po measured after 1 month; assay type: functional, organism-based; conditions: 30 mg/kg, in the assay text read “30 mg/kg/day” for “10 mg/kg/day”; procedure, shortened: as §1
[23] = system: Mus musculus; assay: Induction of BMP2 expression in SAMP6 mouse osteoblast at 10 mg/kg/day, po after 3 months by immunohistochemical analysis; assay type: functional, organism-based; procedure, shortened: as §4
[24] = system: Mus musculus; assay: Induction of bone mineral density in SAMP6 mouse assessed as whole body BMD at 30 mg/kg/day, po measured after 2 months; assay type: functional, organism-based; procedure, shortened: as §1
[25] = system: Mus musculus; assay: Induction of bone mineral density in SAMP6 mouse assessed as whole body BMD at 10 mg/kg/day, po measured after 2 months; assay type: functional, organism-based; conditions: 30 mg/kg, in the assay text read “30 mg/kg/day” for “10 mg/kg/day”; procedure, shortened: as §1
[26] = system: Mus musculus; assay: Induction of bone mineral density in SAMP6 mouse assessed as spine BMD at 30 mg/kg/day, po measured last 2 months; assay type: functional, organism-based; procedure, shortened: as §1

## CS(=O)(=O)CC(=O)c1cc2cc3c(cc2s1)OCO3
[1]
  Activity: -9.3%

## COc1ccc(/C=C/C(=O)c2cc3ccccc3s2)cc1
[2]
  LD50 at 408 h: > 500 mg/kg
[3]
  Activity: 0.05 g/cm2
[4]
  Activity: Active
[5]
  Activity: Non-toxic
[6]
  Activity: Non-toxic
[7]
  Activity: 8.94%
[8]
  Activity: 6.29%
[9]
  Activity: Active
[10]
  Activity: Non-toxic
[11]
  Activity: Non-toxic
[12]
  Activity: Active
[13]
  Activity: 0.089 g/cm2
[14]
  Activity: Non-toxic
[15]
  Activity: inactive
[16]
  Activity: Non-toxic
[17]
  Activity: 0.07 g/cm2
[18]
  Activity: 6.54%
[1]
  Activity: 27.3%
[19]
  Activity: 5.5 µm
[20]
  Activity: Non-toxic
[21]
  Activity: Non-toxic
[22]
  Activity: Active
[23]
  Activity: Active

## C[S+]([O-])CC(=O)c1cc2ccccc2o1 (stereo not drawn)
[1]
  Activity: 3.9%

## O=C(/C=C/c1ccccc1Cl)c1cc2ccccc2s1
[1]
  Activity: 2%

## COc1cc2cc(C(=O)C[S+](C)[O-])sc2cc1OC (stereo not drawn)
[1]
  Activity: 13.5%

## O=C(/C=C/c1ccccc1)c1cc2ccccc2o1
[1]
  Activity: 24.4%

## CCOC(=O)c1cc2cc3c(cc2s1)OCO3
[2]
  LD50 at 408 h: > 500 mg/kg
[3]
  Activity: 0.053 g/cm2
[5]
  Activity: Non-toxic
[6]
  Activity: Non-toxic
[7]
  Activity: 7.1%
[8]
  Activity: 6.45%
[24]
  Activity: Active
[9]
  Activity: Active
[10]
  Activity: Non-toxic
[11]
  Activity: Non-toxic
[12]
  Activity: Active
[13]
  Activity: 0.091 g/cm2
[25]
  Activity: Active
[14]
  Activity: Non-toxic
[15]
  Activity: inactive
[16]
  Activity: Non-toxic
[17]
  Activity: 0.072 g/cm2
[18]
  Activity: 5.55%
[1]
  Activity: 64.2%
[26]
  Activity: Active
[19]
  Activity: 5.76 µm
[20]
  Activity: Non-toxic
[21]
  Activity: Non-toxic
[22]
  Activity: Active
[23]
  Activity: Active

## C[S+]([O-])CC(=O)c1cc2c(Cl)cccc2s1 (stereo not drawn)
[1]
  Activity: 18.5%

## CCOC(=O)c1cc2cc(OC)c(OC)cc2s1
[1]
  Activity: 49.9%

## CCOC(=O)c1cc2ccccc2s1
[1]
  Activity: 8.2%

## COC(=O)c1ccc2sc(C(C)=O)cc2c1
[1]
  Activity: 41.4%

## C[S+]([O-])CC(=O)c1cc2cc3c(cc2s1)OCO3 (stereo not drawn)
[1]
  Activity: 0.6%

## CCOC(=O)c1cc2cc(Cl)cc(Cl)c2o1
[1]
  Activity: -1.6%

## COc1cc2cc(C(C)=O)sc2cc1OC
[1]
  Activity: 37.1%

## CCOC(=O)c1ccc2sc(C(=O)/C=C/c3ccc(OC)c(OC)c3OC)cc2c1
[1]
  Activity: -21.5%

## CCOC(=O)c1cc2c(Cl)cccc2s1
[1]
  Activity: -0.6%

## CCOC(=O)c1cc2cccc(OC)c2o1
[1]
  Activity: 12.4%

## CC(=O)c1cc2ccccc2o1
[1]
  Activity: 33.5%

## CS(=O)(=O)CC(=O)c1cc2ccccc2s1
[1]
  Activity: 5.1%

## CCOC(=O)c1ccc2sc(C(=O)/C=C/c3ccccc3Cl)cc2c1
[1]
  Activity: 24%

## CCOC(=O)c1cc2ccccc2o1
[1]
  Activity: 7.1%

## O=C(/C=C/c1ccccc1)c1cc2ccccc2s1
[1]
  Activity: 15.4%

## CCOC(=O)c1cc2cc(C(=O)OC)ccc2s1
[1]
  Activity: 49.8%

## CCOC(=O)c1ccc2sc(C(=O)/C=C/c3ccc(OC)c(OC)c3)cc2c1
[1]
  Activity: -9.6%

## CCOC(=O)c1ccc2sc(C(=O)/C=C/c3ccc(OC)cc3)cc2c1
[1]
  Activity: 1.7%

## CCOC(=O)c1cc2cccc(F)c2o1
[1]
  Activity: -18.1%

## C[S+]([O-])CC(=O)c1cc2ccccc2s1 (stereo not drawn)
[2]
  LD50 at 408 h: > 700 mg/kg
[3]
  Activity: 0.05 g/cm2
[5]
  Activity: Non-toxic
[6]
  Activity: Non-toxic
[7]
  Activity: 5.95%
[8]
  Activity: 6.45%
[24]
  Activity: Active
[9]
  Activity: Active
[10]
  Activity: Non-toxic
[11]
  Activity: Non-toxic
[12]
  Activity: Active
[13]
  Activity: 0.09 g/cm2
[25]
  Activity: Active
[14]
  Activity: Non-toxic
[15]
  Activity: inactive
[16]
  Activity: Non-toxic
[17]
  Activity: 0.072 g/cm2
[18]
  Activity: 5.13%
[1]
  Activity: 19.7%
[19]
  Activity: 5.85 µm
[20]
  Activity: Non-toxic
[21]
  Activity: Non-toxic
[22]
  Activity: Active
[23]
  Activity: Active

## CCOC(=O)c1ccc2sc(C(=O)/C=C/c3ccccc3)cc2c1
[1]
  Activity: 12.6%

## O=C(/C=C/c1ccccc1Cl)c1cc2ccccc2o1
[1]
  Activity: 1.8%
